From PubChem BioAssay
The list is not random: actives were taken first. Their share in the collection is about 1.3%.
proCasp3 act – activates human procaspase-3; P42574; recombinant procaspase-3 D3A, Ac-DEVD-pNA absorbance 405 nm; activation, % at 8.5 µM; 330,000 compounds, 0.11% hits;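 active means activation above the mean of all tested compounds plus 3 SD, cut at about 21% in these data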;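 further: 0% = DMSO alone and 100% = DMSO wells spiked with extra 5 µM PC-3 D3A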
Target sequence (P42574 whole entry D9A/D28A/D175A): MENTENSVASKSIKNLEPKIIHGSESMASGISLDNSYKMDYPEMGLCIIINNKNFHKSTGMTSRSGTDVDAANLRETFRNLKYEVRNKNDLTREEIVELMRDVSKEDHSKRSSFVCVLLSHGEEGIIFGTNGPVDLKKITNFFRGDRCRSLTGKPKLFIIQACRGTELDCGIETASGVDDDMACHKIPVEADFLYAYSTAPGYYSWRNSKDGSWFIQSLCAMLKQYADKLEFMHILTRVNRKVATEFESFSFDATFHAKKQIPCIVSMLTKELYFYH
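Compound: 8.5 µM single point, 0.8% DMSO / Material: Autoprocessing-dead procaspase-3 D3A mutant enzyme / Timing: 1 h preincubation plus 2 h reaction at 25 °C / Medium: Zinc-free HEPES/NaCl buffer with 0.01% Triton X-100 at pH 7.4 / Technique: 405 nm absorbance of p-nitroaniline, reads at 0 and 120 min / Repeats: one well per compound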
CHT block – human CHT choline transport inhibition; B-score at 10 µM; 310,000 compounds, 0.86% hits; Q9GZV3; AID 488975; CHT-expressing cells, membrane potential dye, choline response; active compounds read low;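 active means B-score over 3 SD under the library average, and starting fluorescence ratio not unusually high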;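 further: choline stimulus applied at its EC90 after an EC20 pre-addition; B-score computed on integrated fluorescence ratio after choline addition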
CHT PAM – allosteric activators of human choline transporter CHT; Q9GZV3; CHT-expressing cells, membrane potential dye, choline EC20; active compounds read high; LV-AA mutant CHT in HEK293 cells; B-score at 10 µM; 310,000 compounds, 0.49% hits; AID 488977;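 active means initial fluorescence not abnormally high and integrated response B-score, plate-corrected, over 3 SD above library mean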
proCasp7 act – activates human procaspase-7, counter-screen for procaspase-3 activators | recombinant procaspase-7, Ac-DEVD-pNA absorbance 405 nm; D23A/D198A/D206A triple mutant, cannot self-cleave; scale: DMSO 0, 5 µM enzyme 100 | activation, % at 8.5 µM | 330,000 compounds, 0.093% hits | AID 463210;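 active means percent activation above the screen-wide mean plus 3 SD, cut at about 25% in these data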
Target sequence (P55210 whole entry D23A/D198A/D206A): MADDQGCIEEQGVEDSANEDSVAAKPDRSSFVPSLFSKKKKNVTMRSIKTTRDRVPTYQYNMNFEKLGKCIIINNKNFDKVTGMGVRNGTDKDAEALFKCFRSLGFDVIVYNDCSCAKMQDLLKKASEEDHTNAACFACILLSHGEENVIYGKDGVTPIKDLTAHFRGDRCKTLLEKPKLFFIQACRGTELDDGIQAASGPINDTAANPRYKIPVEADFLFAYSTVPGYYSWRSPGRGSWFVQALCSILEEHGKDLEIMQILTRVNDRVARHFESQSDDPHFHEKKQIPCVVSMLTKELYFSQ
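Detection: p-Nitroaniline absorbance at 405 nm, read at 0 and 120 min; system: Uncleavable procaspase-7 mutant enzyme; evaluation: % activation from two-timepoint absorbance difference, scaled to controls; times: 1 h enzyme–compound preincubation and 2 h substrate reaction, both 25 °C; buffer or medium: Zinc-free HEPES pH 7.4 with 300 mM NaCl, 0.01% Triton X-100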
CHT block conf – human CHT inhibition, confirmatory screen | shares compounds with CHT block | AID 493221 | 2,400 compounds, 70% hits | CHT-expressing cells, choline membrane potential dye; LV-to-AA substituted CHT, HEK293 cells | CHT activity remaining % of control (active compounds read low), % at 10 µM;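 active means choline transporter activity left, mean of duplicates at 10 µM, below buffer-only control mean minus 3 SD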;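 further: depolarization triggered by choline at its EC90 following an EC20 pre-addition; 0% = hemicholinium-3 full block and 100% = buffer-only control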
HEK293 MPD ctr – CHT inhibitor counter-screen hit in parental HEK293 cells; shares compounds with CHT block; membrane potential dye, choline response; active = decrease or increase beyond buffer ±3SD; membrane potential ratio readout (active if shifted either direction beyond buffer ±3SD; no single direction) at 10 µM; 2,400 compounds, 4% hits;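 further: parental cells lack the transporter so any hit is non-specific; ratio is peak minus trough fluorescence over baseline after EC90 choline challenge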
Starred values were filed as active, the others as inactive; i = inactive; nt = no result given.

SMILES | proCasp3 act | CHT block | CHT PAM | proCasp7 act | CHT block conf | HEK293 MPD ctr
CC1CCCN(CCOCCOc2ccc(Br)cc2Cl)C1 (stereo unspecified) | -2 | i | i | 2 | nt | nt
O=C(c1ccco1)N1CCN(C(c2cccs2)c2nnnn2C2CCCC2)CC1 (stereo unspecified) | -4 | -7.8* | i | -2 | i | i
CCc1ccc(CNC(=O)c2ccc(OC3CCN(C(C)=O)CC3)c(OC)c2)nc1 | 6 | i | i | 0 | nt | nt
CCOC(=O)CSC1=C(C#N)C(c2ccccc2)C(C(C)=O)=C(C)N1 (stereo unspecified) | -1 | -5.7* | i | -8 | i | i
COc1ccc(C(=O)NC(C)CCn2cccn2)cc1OC1CCN(C(C)C)CC1 (stereo unspecified) | -1 | -9.8* | i | 9 | 13%* | i
CCOC(=O)N/N=C/c1ccc(OCCSc2ccc(Cl)cc2)c(OCC)c1 | -1 | -5* | i | 2 | i | i
O=C(Nc1ccc(S(=O)(=O)Nc2nccs2)cc1)c1c(F)c(F)c(F)c(F)c1F | 6 | -5* | i | 2 | 35%* | i
COc1ccc(C2CC(c3ccccc3Br)=NN2c2ccc(S(N)(=O)=O)cc2)cc1 (stereo unspecified) | 21 | nt | nt | 16 | nt | nt
Cn1c(=O)c(C(=O)COC(=O)c2cc(C3CC3)nc3ccccc23)c(N)n(Cc2ccccc2)c1=O | 0 | i | i | 7 | nt | nt
COc1ccc(OC)c(S(=O)(=O)N2CCC(C(=O)N3CCc4ccccc4C3)CC2)c1 | -3 | i | i | -1 | i | i
Cc1ccc(C)[n+](CC(=O)c2ccc(-c3ccccc3)cc2)c1 | -5 | -4.9* | i | 4 | 25%* | i
COc1ccc(OC)c(C(c2nnnn2CC2CCCO2)N2CCN(C)CC2)c1 (stereo unspecified) | 0 | i | i | -4 | nt | nt
Cc1cc2nc(C)c(Cl)c(=O)n2[nH]1 | 2 | -7.4* | i | -1 | 20%* | i
NC(=O)COC(=O)c1ccc(Cl)c(S(=O)(=O)N2CCN(c3ccc(F)cc3)CC2)c1 | 11 | -7.1* | i | 5 | 59%* | i
Cc1cc(C)c(C#N)c(Sc2ccc(N)cc2)n1 | -2 | i | i | 2 | nt | nt
CCc1nn(CCCC(=O)N2CCc3ccccc3C2)c(=O)c2cc3occc3n12 | -1 | -5.7* | i | 2 | 58%* | -9*
COc1cccc(C2CC(c3ccccc3OC)n3ncnc3N2)c1 (stereo unspecified) | 4 | i | i | 6 | nt | nt
Cc1cc2ccccc2n1CCNC(=O)C1CCCCC1 | 4 | i | i | 1 | nt | nt
Cc1cc(C)nc(SCc2cc(=O)c(OC(=O)c3ccc(Br)o3)co2)n1 | 1 | -8.2* | i | -2 | 14%* | i
COc1ccc(C(=O)C2CCCN(C(=O)C3=CCCC3)C2)c(C)c1 (stereo unspecified) | 8 | -5* | i | 7 | 35%* | i
NC(=O)c1nnn(-c2nonc2N)c1-c1ccc([N+](=O)[O-])cc1 | -6 | i | i | 9 | nt | nt
CCn1c(SCC(N)=O)nc2sc3c(c2c1=O)CCN(C)C3 | -13 | i | 7.9* | -5 | nt | nt
CC1CCCCN1CCCNC(=O)c1nn(C)c2c1CSc1ccccc1-2 (stereo unspecified) | -6 | -7.6* | i | 6 | 8.6%* | i
O=C(O)CC1NCCc2ccccc21 (stereo unspecified) | -8 | i | i | -3 | nt | nt
CCOC(=O)C(Cc1ccccc1)NC(=O)CCCC(=O)c1ccccc1 (stereo unspecified) | -6 | -5.9* | i | -1 | 45%* | i
SMILES | proCasp3 act | CHT block | CHT PAM | proCasp7 act | CHT block conf | HEK293 MPD ctr
Cc1cccc(N2CCN(C(=O)Cc3c(C(=O)O)[nH]c4ccc(Cl)cc34)CC2)c1C | 1 | -11* | i | 1 | 56%* | i
COc1cc(/C=C2/C(=O)NN(c3ccc(C)c(Cl)c3)C2=O)cc([N+](=O)[O-])c1O | nt | i | i | nt | nt | nt
Fc1ccc(-c2nc3c(-c4ccccc4)cnn3cc2CCN2CCOCC2)cc1 | -8 | -10* | i | 10 | 22%* | i
CCOC(=O)COc1ccc(S(=O)(=O)NCc2ccco2)cc1 | 2 | -7.6* | i | 1 | i | i
CCn1c(=N)n(CC(=O)c2ccc(Br)s2)c2ccccc21 | -4 | i | i | 5 | nt | nt
CCOC(=O)N1CCC(Nc2ncnc3c2cnn3-c2ccc(C)cc2C)CC1 | 10 | -6.9* | i | 0 | i | i
O=C(NCCN1CCOCC1)c1cccc(S(=O)(=O)NCc2ccccc2)c1 | -1 | i | i | 0 | nt | nt
O=C(c1ccc(S(=O)(=O)N2CCCCC2)cc1)N(c1ccccn1)C1CCCCC1 | -6 | i | i | -6 | nt | nt
Cc1c(C)n(CC(O)CN2CCOCC2)c2ccccc12 (stereo unspecified) | 4 | i | i | -2 | nt | nt
Cc1ccc(S(=O)(=O)Nc2cc(C(=O)NCCN(C)C)ccc2N2CCCCC2)cc1 | -1 | -15* | i | 2 | 19%* | 3.2*
N#CC12CCCCC1CC1CCCCC1(C#N)N2CCO (stereo unspecified) | -4 | -5.7* | i | 2 | i | i
COc1ccc(C(=O)C[n+]2cccc(Br)c2)cc1 | 3 | -19* | i | -6 | -0.1%* | i
O=C(NNC(=S)Nc1ccccc1)c1cc(Br)ccc1Cl | -8 | -5.8* | i | -8 | 54%* | i
O=S(=O)(c1ccc(N2CCCC2)nc1)N1CCCC1 | 4 | -5.8* | i | -9 | 43%* | i
O=C(O)c1ccc(Nc2cc(Cl)c3nonc3c2[N+](=O)[O-])cc1 | -13 | i | i | -5 | nt | nt
O=C(N/N=C/c1ccsc1)c1c[nH]c2ccccc12 | 4 | -7* | i | -1 | 69%* | i
O=C(NCC(c1ccco1)N1CCCC1)c1cccc(S(=O)(=O)N2CCOCC2)c1 (stereo unspecified) | 5 | nt | nt | -5 | nt | nt
CCCCN1CC(=O)N2[C@H](c3ccc(Cl)cc3)[C@@H]3C(=O)N(CC)C(=O)[C@@H]3[C@]2(Cc2ccccc2)C1=O | 6 | i | i | -2 | nt | nt
